Series [1] relates to Staphylococcus aureus. The series can be described thus: Sensitization of methicillin-resistant Staphylococcus aureus USA400 MW2 to immune clearance in human whole blood assessed as bacterial survival at 1 uM measured after 24 hrs (reference value: 10.2%). Format: functional.
For series [2], the system named is Staphylococcus aureus. The series can be described thus: Antibacterial activity against Staphylococcus aureus Mu50 infected Balb/c mouse assessed as reduction of bacterial survival in kidney at 1.3 mg, ip bid administered for 4.5 days followed by bacterial infection measured after 5 days. In kind it is functional.
For series [3], the target named is Voltage-gated inwardly rectifying potassium channel KCNH2 (Homo sapiens, UniProt Q12809). The series can be described thus: Inhibition of human ERG expressed in CHO cells by Qpatch-clamp method. Format: cell-based. Background: The patch-clamp technique gives a direct electrical read-out from membranes.
Chain of Voltage-gated inwardly rectifying potassium channel KCNH2 (Q12809 whole entry): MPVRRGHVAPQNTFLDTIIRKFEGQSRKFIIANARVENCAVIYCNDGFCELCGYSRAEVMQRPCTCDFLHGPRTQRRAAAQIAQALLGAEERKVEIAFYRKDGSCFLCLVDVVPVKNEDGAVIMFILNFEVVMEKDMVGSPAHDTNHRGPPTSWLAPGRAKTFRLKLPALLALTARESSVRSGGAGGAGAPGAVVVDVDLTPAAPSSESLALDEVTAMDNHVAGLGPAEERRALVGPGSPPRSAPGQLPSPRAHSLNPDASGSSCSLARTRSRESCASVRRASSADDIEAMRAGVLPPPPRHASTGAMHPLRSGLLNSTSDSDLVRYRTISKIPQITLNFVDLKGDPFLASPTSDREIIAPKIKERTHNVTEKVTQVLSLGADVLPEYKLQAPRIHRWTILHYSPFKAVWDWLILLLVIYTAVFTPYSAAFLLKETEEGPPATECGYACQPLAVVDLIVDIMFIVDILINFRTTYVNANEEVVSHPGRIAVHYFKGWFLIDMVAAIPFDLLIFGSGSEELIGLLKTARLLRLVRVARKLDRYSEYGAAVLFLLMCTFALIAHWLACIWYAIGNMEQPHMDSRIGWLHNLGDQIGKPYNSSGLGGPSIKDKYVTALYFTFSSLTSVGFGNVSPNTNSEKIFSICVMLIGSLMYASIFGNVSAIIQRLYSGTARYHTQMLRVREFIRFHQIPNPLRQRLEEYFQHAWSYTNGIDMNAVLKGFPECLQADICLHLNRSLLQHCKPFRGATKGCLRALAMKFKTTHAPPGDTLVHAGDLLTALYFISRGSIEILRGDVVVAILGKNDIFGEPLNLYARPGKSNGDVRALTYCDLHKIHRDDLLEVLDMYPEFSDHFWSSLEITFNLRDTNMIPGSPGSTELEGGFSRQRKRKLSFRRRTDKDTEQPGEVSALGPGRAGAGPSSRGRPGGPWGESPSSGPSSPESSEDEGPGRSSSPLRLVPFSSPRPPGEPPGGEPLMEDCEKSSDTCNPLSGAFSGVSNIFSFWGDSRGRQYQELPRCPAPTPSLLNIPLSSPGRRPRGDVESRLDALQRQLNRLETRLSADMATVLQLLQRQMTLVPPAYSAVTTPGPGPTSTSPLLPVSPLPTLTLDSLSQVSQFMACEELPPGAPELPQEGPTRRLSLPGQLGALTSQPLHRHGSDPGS
Series [4] has as its target T1, 4,4'-diapophytoene desaturase (4,4'-diaponeurosporene-forming) (Staphylococcus aureus (strain Newman), UniProt O07855).
T1 sequence (O07855 whole entry): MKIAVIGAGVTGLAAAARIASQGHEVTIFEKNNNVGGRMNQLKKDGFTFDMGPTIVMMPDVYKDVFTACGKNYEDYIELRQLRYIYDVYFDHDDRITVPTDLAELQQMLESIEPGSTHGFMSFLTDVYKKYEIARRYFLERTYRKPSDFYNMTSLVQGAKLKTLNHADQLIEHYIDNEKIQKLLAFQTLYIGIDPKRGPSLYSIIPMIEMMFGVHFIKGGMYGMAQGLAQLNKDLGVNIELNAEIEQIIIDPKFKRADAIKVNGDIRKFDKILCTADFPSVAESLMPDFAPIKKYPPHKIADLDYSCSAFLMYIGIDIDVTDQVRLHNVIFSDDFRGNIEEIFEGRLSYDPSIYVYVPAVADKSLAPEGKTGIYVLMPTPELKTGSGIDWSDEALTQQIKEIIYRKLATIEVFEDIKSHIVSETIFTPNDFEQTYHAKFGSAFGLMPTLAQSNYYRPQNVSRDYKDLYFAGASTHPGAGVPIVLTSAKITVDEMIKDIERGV
In words: Inhibition of Staphylococcus aureus Newman 6His-tagged CrtN expressed in Escherichia coli BL21(DE3) using diapophytoene as substrate assessed as pigment formation after overnight incubation by spectrophotometric method. Further details: species or system Staphylococcus aureus subsp. aureus str. Newman. In a few lines: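 Lysate of E. coli BL21(DE3) expressing 6His-CrtN (IPTG 0.5 mM, 16 °C overnight), ~1.41 mg CrtN per reaction, with diapophytoene–phosphatidylcholine emulsion in 0.02 M HEPES pH 7.5 plus FAD. Anaerobic via glucose oxidase 20 U/mL, catalase 20000 U/mL, glucose 2 mM (final). Started with lysate, overnight at 37 °C; triplicate.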

Series [5] is described as follows: Aqueous solubility of the compound by HPLC method. Format: physicochemical. Put shortly: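 Calibration with standards at 50, 100, 200, 400 and 800 µg/mL in methanol (peak area vs concentration). 10 mg solid stirred in 1 mL pure water for 24 h, more added if still clear; syringe-filtered, 10 µL injected; solubility read from calibration curve.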
Series [6] relates to Staphylococcus aureus. The series can be described thus: Inhibition of staphyloxanthin pigment formation in methicillin-resistant Staphylococcus aureus USA300 LAC after 48 hrs by spectrophotometric method. Format: functional, organism-based. Put shortly:
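MRSA grown in 4 mL TSB with 40 µL compound (2-fold serial dilutions from 20 mM DMSO stock) at 37 °C for 48 h, triplicate. Cells washed twice in PBS, pigment extracted with methanol, OD450 measured; IC50 from dose-response fit.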

The nature of series [7]: Cytotoxicity against human WI38 cells measure after 72 hrs by SRB assay. In kind it is cell-based. The note with it: WI-38, 72 h. In general terms: In SRB staining, fixed cells bind dye roughly in proportion to their protein.
The subject of series [8] is Staphylococcus aureus. The series can be described thus: Suppression in survival of methicillin-resistant Staphylococcus aureus USA300 LAC at 0.2 mM measured after overnight incubation by spectrophotometric method. Format: ADME, organism-based. The note with it: 200 µM. Put shortly:
(§1)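 Compound from 20 mM DMSO stock diluted in TSB to final 0.2 or 0.05 mM; DMSO growth controls; paraffin overlay. Overnight cultures inoculated to final OD600 ≈ 0.05; incubated at 37 °C overnight with OD600 read every 30 min.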

The subject of series [9] is Staphylococcus aureus. The series can be described thus: Suppression in survival of methicillin-resistant Staphylococcus aureus Mu50 at 0.05 mM measured after overnight incubation by spectrophotometric method. In kind it is ADME, organism-based. The note with it: 50 µM. In a few lines: as §1
Series [10] deals with Staphylococcus aureus. The series can be described thus: Suppression in growth of methicillin-resistant Staphylococcus aureus USA400 MW2 at 0.05 mM measured after overnight incubation by spectrophotometric method. In kind it is organism-based. Particulars: 50 µM. Put shortly:
as §1

The subject of a further series is Trichophyton rubrum. In words: Antifungal activity against Trichophyton rubrum measured after 7 days by serial dilution method. Format: functional. Put shortly: (§2)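 Broth serial dilution MIC per NCCLS in RPMI 1640 buffered with 0.165 M MOPS; compounds in DMSO diluted in medium. Dermatophytes incubated at 28 °C, read at 7 days. MIC taken as lowest concentration giving ≥80% growth inhibition versus control (turbidity).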

The nature of series [11]: Total plasma clearance in Sprague-Dawley rat at 5 mg/kg, iv administered as single dose. In kind it is ADME, organism-based. Put shortly:
(§3)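 Male SD rats, 3 per group, single iv 5 mg/kg or oral 10 mg/kg. Blood sampled 0.083 (iv only), 0.25, 0.5, 1, 2, 4, 6, 8, 24 h postdose; plasma separated at 4 °C, stored −80 °C, analysed within 1 week. Parameters from plasma concentration-time data; F from dose-normalized AUC, oral vs iv.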

In series [12] the test system is Staphylococcus aureus. In words: Sensitization of methicillin-resistant Staphylococcus aureus USA300 LAC to H2O2 assessed as bacterial survival at 1 uM measured after 24 hrs (reference value: 14.2%). In kind it is functional.
In series [13] the test system is Staphylococcus aureus. In words: Suppression in growth of methicillin-resistant Staphylococcus aureus Mu50 at 0.05 mM measured after overnight incubation by spectrophotometric method. In kind it is organism-based. Particulars: 50 µM. In a few lines: as §1
Series [14] deals with Staphylococcus aureus. The series can be described thus: Sensitization of methicillin-resistant Staphylococcus aureus USA400 MW2 to immune clearance in human whole blood assessed as reduction in bacterial survival at 1 uM measured after 24 hrs relative to control. Format: functional. In a few lines: (§4)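 Overnight cultures spun down and resuspended in sterile PBS at 1 × 10^7 CFU/mL. 40 µL mixed with 360 µL fresh whole blood from a healthy human volunteer, giving 1 × 10^6 CFU/mL. Incubated 6 h at 37 °C. Surviving CFU counted by plating dilutions on TSA.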

Series [15] relates to Staphylococcus aureus. In words: Sensitization of methicillin-resistant Staphylococcus aureus Mu50 to immune clearance in human whole blood assessed as reduction in bacterial survival at 1 uM measured after 24 hrs relative to control. In kind it is functional. Put shortly:
as §4

In series [16] the test system is Staphylococcus aureus. In words: Sensitization of Staphylococcus aureus Newman to H2O2 assessed as reduction in bacterial survival at 1 uM measured after 24 hrs relative to control. In kind it is functional. Put shortly: (§5)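 Strains grown 24 h in TSB with or without inhibitor, washed twice in PBS, then diluted to 4 × 10^6 CFU per 250 µL reaction. H2O2 added to a final 1.5%. Tubes sealed and held 30 min at 37 °C. Reaction stopped with 1000 U/mL catalase. Survivors counted as CFU by serial dilution on TSA plates and compared with untreated (mock) bacteria.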

Series [17] can be described thus: Oral bioavailability in Sprague-Dawley rat at 10 mg/kg administered as single dose. Format: ADME, organism-based. The note with it: in vivo. Put shortly: as §3
The test system of series [18] is Trichophyton mentagrophytes. In words: Antifungal activity against Trichophyton mentagrophytes measured after 7 days by serial dilution method. Format: functional. In a few lines: as §2
The subject of series [19] is Staphylococcus aureus. In words: Sensitization of methicillin-resistant Staphylococcus aureus USA300 LAC to H2O2 assessed as reduction in bacterial survival at 1 uM measured after 24 hrs relative to control. Format: functional. In a few lines:
as §5

Each structure is given as a SMILES string.

From ChEMBL document CHEMBL3813689, “Discovery of Potent Benzofuran-Derived Diapophytoene Desaturase (CrtN) Inhibitors with Enhanced Oral Bioavailability for the Treatment of Methicillin-Resistant Staphylococcus aureus (MRSA) Infections” (J Med Chem, 2016) come the findings set out here.

Turning to `CN(C/C=C/c1ccc(C(F)(F)F)cc1)Cc1cccc2ccoc12.Cl`, the survival at 1 µM with Staphylococcus aureus [1] worked out at 1.3%; with Staphylococcus aureus [12] it was 0.7%. For the same compound, the Activity with Staphylococcus aureus [2] is on record as 0.68 deltalog10CFU; with Staphylococcus aureus [8], “Non-toxic”; with Staphylococcus aureus [9], “Non-toxic”; with Staphylococcus aureus [10] it was “Non-toxic”; in the series with Staphylococcus aureus [13] it was “Non-toxic”. In addition, the IC50 – broadly, the concentration at which inhibition is half-maximal – was 3.71 µM in [3], 0.339 µM in series [4], 0.00339 µM with Staphylococcus aureus [6] and 47.9 µM in [7]. For the same compound, the solubility (usually how much of the substance goes into solution per volume) in series [5] turned out to be 10000 µg/mL. In the series on Trichophyton rubrum, the MIC80 (in general, an inhibitory concentration at the 80% level, which refers to growth in some studies and to a panel of isolates in others) was determined as 16 µg/mL. The clearance (usually a measure of how efficiently the substance is removed, as volume per time) in [11] is 54.3 mL/min/kg. The “fold change (FC)” value with Staphylococcus aureus [14] was found to be 8; in the series on Staphylococcus aureus [15] it was 5; with Staphylococcus aureus [16] it was 30; in the series on Staphylococcus aureus [19], 20. The bioavailability (in general, the share of a dose that reaches the circulation, judged against a reference dose that is usually intravenous) in series [17] was 42.2%. For the same compound, the “MIC=<80” value in series [18] is more than 64 µg/mL.
